Reference: ChEMBL document CHEMBL1135463 (J Med Chem, 2002)
Converted amounts (≈) assume the structure as drawn. The source made the active and inactive calls. No cut-off for these calls is given here.

Columns and labels:
BXPC-3 [1] = assay: In vitro growth inhibition of BXPC-3 (human pancreatic adenocarcinoma) cell line.; format: functional
DU-145 [2] = assay: In vitro growth inhibition of DU-145 (human prostate carcinoma) cell line.; format: functional
KM-20L2 [3] = assay: In vitro growth inhibition of KM20L2 cell line.; format: functional; settings: Homo sapiens
[4] = In vitro growth inhibition of NCI-H460 (human non-small cell lung carcinoma) cell line.; format: functional
P388 [5] = assay: In vitro inhibition of P388 (murine leukemia) cell proliferation.; format: functional; settings: Mus musculus, read-out: ED50 (the source's name)
SF-268 [6] = assay: In vitro growth inhibition of central nervous system SF-268 cell line.; format: functional; settings: Homo sapiens
Candida albicans [7] = assay: The minimum inhibitory concentration (MIC) that inhibits all visible growth of the Candida albicans (fungus) at 64 ug/mL; NI is no inhibition; format: functional, organism-based
How it was run: (§1)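 Broth microdilution following NCCLS reference methods (M7-A4 for aerobic bacteria, the yeast broth dilution standard for fungi). MIC is the lowest compound concentration giving optically clear wells, with no visible growth of the test organism.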

Cryptococcus neoformans [8] = assay: Minimum inhibitory concentration (MIC) that inhibits all visible growth of the Cryptococcus neoformans (fungus); format: functional; how it was run: as §1
Enterobacter cloacae = assay: The minimum inhibitory concentration (MIC) that inhibits all visible growth of the Enterobacter cloacae (bacteria) at 64 ug/mL; NI is no inhibition; format: functional, organism-based; how it was run: as §1
Enterococcus faecalis [9] = assay: the minimum inhibitory concentration (MIC) that inhibits all visible growth of the Enterococcus faecalis (bacteria) at 64 ug/mL; NI is no inhibition; format: functional, organism-based; how it was run: as §1
Escherichia coli = assay: The minimum inhibitory concentration (MIC) that inhibits all visible growth of the Escherichia coli (bacteria) at 64 ug/mL; NI is no inhibition; format: functional, organism-based; how it was run: as §1
Enterococcus faecalis [10] = assay: The minimum inhibitory concentration (MIC) that inhibits all visible growth of the Enterococcus faecalis (bacteria) at 64 ug/mL; NI is no inhibition; format: functional, organism-based; how it was run: as §1
Micrococcus luteus [11] = assay: the minimum inhibitory concentration (MIC) that inhibits all visible growth of the Micrococcus luteus (bacteria) at 64 ug/mL; NI is no inhibition; format: functional, organism-based; how it was run: as §1
Neisseria gonorrhoeae [12] = assay: The minimum inhibitory concentration (MIC) that inhibits all visible growth of the Neisseria gonorrhoeae (bacteria); value may range from (16 -32); format: functional; how it was run: as §1
Staphylococcus aureus [13] = assay: The minimum inhibitory concentration (MIC) that inhibits all visible growth of the Staphylococcus aureus (bacteria) at 64 ug/mL; NI is no inhibition; format: functional, organism-based; how it was run: as §1
[14] = tested on: Stenotrophomonas maltophilia; assay: The minimum inhibitory concentration (MIC) that inhibits all visible growth of the Stenotrophomonas maltophilia (bacteria) at 64 ug/mL; NI is no inhibition; format: functional, organism-based; how it was run: as §1
Streptococcus pneumoniae [15] = assay: The minimum inhibitory concentration (MIC) that inhibits all visible growth of the Streptococcus pneumoniae (bacteria); MIC may range from (32 - 64); format: functional; how it was run: as §1
MCF7 = assay: Cell growth inhibition of breast MCF-7 cells, expressed as 50% reduction in the net protein increase; format: functional; settings: Homo sapiens
Streptococcus pneumoniae [16] = assay: The minimum inhibitory concentration (MIC) that inhibits all visible growth of the Streptococcus pneumoniae (bacteria); format: functional; how it was run: as §1
BXPC-3 [17] = assay: Cell growth inhibition against pancreatic BXPC-3 cells, 50% reduction in the net protein increase; format: functional; settings: Homo sapiens
How it was run: (§2)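 Human tumour lines kept in 5% FBS/RPMI-1640, plated and incubated 24 h before compound dilutions were added. Exposure 48 h, then TCA fixation, washing and sulforhodamine B staining, with optical density read on a plate reader. GI50 is the concentration giving a 50% reduction in net protein increase, calculated from the OD data.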

DU-145 [18] = assay: Cell growth inhibition of prostate DU-145 cells, expressed as 50% reduction in the net protein increase; format: functional; settings: Homo sapiens; how it was run: as §2
KM-20L2 [19] = assay: Cell growth inhibition of colon KM20L2 cells, expressed as 50% reduction in the net protein increase; format: functional; settings: Homo sapiens; how it was run: as §2
NCI-H460 = assay: Cell growth inhibition of lung-NSC NCI-H460 cells, expressed as 50% reduction in the net protein increase; format: functional; settings: Homo sapiens; how it was run: as §2
P388 [20] = assay: Evaluated for cell growth inhibition of the mouse leukemia P388 cells in 10% horse serum/Fisher media; format: functional; settings: read-out: ED50 (the source's name)
How it was run: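 Murine P388 leukaemia cells grown in 10% horse serum/Fisher medium, incubated 24 h, then compound dilutions added. After 48 h, cells counted on a Coulter Z1 particle counter and the ED50 for growth inhibition calculated.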

SF-268 [21] = assay: Cell growth inhibition of central nervous system (CNS) SF-268 cells, expressed as 50% reduction in the net protein increase; format: functional; settings: Homo sapiens; how it was run: as §2
Candida albicans [22] = assay: The minimum inhibitory concentration (MIC) that inhibits all visible growth of the Candida albicans (fungus); format: functional; how it was run: as §1
Cryptococcus neoformans [23] = assay: Minimum inhibitory concentration (MIC) that inhibits all visible growth of the Cryptococcus neoformans (fungus).; format: functional; how it was run: as §1
Enterococcus faecalis [24] = assay: the minimum inhibitory concentration (MIC) that inhibits all visible growth of the Enterococcus faecalis (bacteria); format: functional; how it was run: as §1
Micrococcus luteus [25] = assay: the minimum inhibitory concentration (MIC) that inhibits all visible growth of the Micrococcus luteus (bacteria); format: functional; how it was run: as §1
Neisseria gonorrhoeae [26] = assay: The minimum inhibitory concentration (MIC) that inhibits all visible growth of the Neisseria gonorrhoeae (bacteria); format: functional; how it was run: as §1
Staphylococcus aureus [27] = assay: The minimum inhibitory concentration (MIC) that inhibits all visible growth of the Staphylococcus aureus (bacteria); format: functional; how it was run: as §1
Tubulin = Tubulin (Bos taurus, UniProt Q6B856+Q862L2+Q862F3); assay: Inhibition of tubulin polymerization reported as IC50; format: functional
Cryptococcus neoformans [28] = assay: Minimum inhibitory concentration (MIC) that inhibits all visible growth of the Cryptococcus neoformans (fungus) at 64 ug/mL; NI is no inhibition; format: functional, organism-based; how it was run: as §1
Micrococcus luteus [29] = assay: The minimum inhibitory concentration (MIC) that inhibits all visible growth of the Micrococcus luteus (bacteria) at 64 ug/mL; NI is no inhibition; format: functional, organism-based; how it was run: as §1

SMILES	GI50 (BXPC-3 [1]) [µg/mL]	GI50 (DU-145 [2]) [µg/mL]	EC50 (P388 [5]) [µg/mL]	MIC (Candida albicans [7])	MIC (Enterobacter cloacae)	MIC (Escherichia coli)	MIC (Enterococcus faecalis [10])	MIC (Staphylococcus aureus [13])	MIC [14]	GI50 (MCF7) [µg/mL]	MIC (Streptococcus pneumoniae [16]) [µg/mL]	MIC (Neisseria gonorrhoeae [26]) [µg/mL]	GI50 (KM-20L2 [3]) [µg/mL]	GI50 [4] [µg/mL]	GI50 (SF-268 [6]) [µg/mL]	other results
COc1ccc(C(O)c2cc(OC)cc(OC)c2)cc1 (stereo not given)	16.1 (≈ 58.7 µM)	23.2 (≈ 84.6 µM)	20.2 (≈ 73.6 µM)										21 (≈ 76.6 µM)	21.7 (≈ 79.1 µM)	23.3 (≈ 84.9 µM)	
O=C(c1ccc(O)cc1)c1cc(O)cc(O)c1	20.5 (≈ 89 µM)	15 (≈ 65.2 µM)	> 100							30.6 (≈ 133 µM)	64 (≈ 278 µM)		24.5 (≈ 106 µM)	25 (≈ 109 µM)	22.3 (≈ 96.9 µM)	
COc1ccc(/C=C\c2cc(OC)c(OC)c(OC)c2)cc1O [COMBRETASTATIN A4]																GI50 (BXPC-3 [17]): 0.39 µg/mL (≈ 1.23 µM); GI50 (DU-145 [18]): 0.0008 µg/mL (≈ 0.00253 µM); GI50 (KM-20L2 [19]): 0.34 µg/mL (≈ 1.07 µM); GI50 (NCI-H460): 0.0006 µg/mL (≈ 0.0019 µM); EC50 (P388 [20]): 0.0003 µg/mL (≈ 0.000948 µM); GI50 (SF-268 [21]): > 0.01 µg/mL
COc1cc(O)cc(C(=O)c2ccc(O)cc2)c1	21.7 (≈ 88.8 µM)	16.5 (≈ 67.6 µM)	26.2 (≈ 107 µM)	inactive	inactive	inactive	inactive	inactive	inactive	26.8 (≈ 110 µM)	64 (≈ 262 µM)	32 (≈ 131 µM)	31.6 (≈ 129 µM)	12.1 (≈ 49.5 µM)	26.4 (≈ 108 µM)	MIC (Cryptococcus neoformans [28]): inactive; MIC (Micrococcus luteus [29]): inactive

More lines, main results first:

GI50 (BXPC-3 [1]) [µg/mL]	GI50 (DU-145 [2]) [µg/mL]	EC50 (P388 [5]) [µg/mL]	MIC (Candida albicans [7])	MIC (Enterobacter cloacae)	MIC (Escherichia coli)	MIC (Enterococcus faecalis [10])	MIC (Staphylococcus aureus [13])	MIC [14]	GI50 (MCF7) [µg/mL]	MIC (Streptococcus pneumoniae [16]) [µg/mL]	MIC (Neisseria gonorrhoeae [26]) [µg/mL]	SMILES	GI50 (KM-20L2 [3]) [µg/mL]	GI50 [4] [µg/mL]	GI50 (SF-268 [6]) [µg/mL]	other results
15 (≈ 58.1 µM)	12.6 (≈ 48.8 µM)	13.4 (≈ 51.9 µM)	inactive	inactive	inactive	inactive	inactive	inactive	14.2 (≈ 55 µM)			COc1ccc(C(=O)c2cc(O)cc(OC)c2)cc1	16.2 (≈ 62.7 µM)	10.3 (≈ 39.9 µM)	13.9 (≈ 53.8 µM)	MIC (Cryptococcus neoformans [8]): 64 µg/mL (≈ 248 µM); MIC (Enterococcus faecalis [9]): inactive; MIC (Micrococcus luteus [11]): inactive; MIC (Neisseria gonorrhoeae [12]): 32 µg/mL (≈ 124 µM); MIC (Streptococcus pneumoniae [15]): 64 µg/mL (≈ 248 µM)
12.6 (≈ 49.2 µM)	2.3 (≈ 8.97 µM)	2.95 (≈ 11.5 µM)							3 (≈ 11.7 µM)	16 (≈ 62.4 µM)	8 (≈ 31.2 µM)	COc1cc(/C=C\c2ccc(O)cc2)cc(OC)c1	11.9 (≈ 46.4 µM)	2.8 (≈ 10.9 µM)	2.2 (≈ 8.58 µM)	MIC (Candida albicans [22]): 64 µg/mL (≈ 250 µM); MIC (Cryptococcus neoformans [23]): 16 µg/mL (≈ 62.4 µM); MIC (Enterococcus faecalis [24]): 32 µg/mL (≈ 125 µM); MIC (Micrococcus luteus [25]): 8 µg/mL (≈ 31.2 µM); MIC (Staphylococcus aureus [27]): 32 µg/mL (≈ 125 µM); IC50 (Tubulin): 29 µM
